Laboratory results published in ChEMBL document CHEMBL1140298, “Identification of borinic esters as inhibitors of bacterial cell growth and bacterial methyltransferases, CcrM and MenH” (2005).
In brackets after ≈: the same amount, converted by molar mass. Activity calls are given as the source filed them. The rule behind the calls is not given here.

What was measured:
Bacillus subtilis = test: Antibacterial activity against Bacillus subtilis ATCC 23857; type: functional
Method in brief: (§1)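 MIC determined following NCCLS guidelines.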

Bacillus anthracis = test: Antibacterial activity against Bacillus anthracis; type: functional
Method in brief: (§2)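 MIC read-out, determined according to NCCLS guidelines.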

Haemophilus influenzae = test: Antibacterial activity against Haemophilus influenzae ATCC 4976; type: functional; method in brief: as §1
[1] = tested on: Mycobacterium tuberculosis; test: Antibacterial activity against Mycobacterium tuberculosis H37Rv; type: functional; method in brief: as §2
[2] = tested on: Staphylococcus epidermidis; test: Antibacterial activity against Staphylococcus epidermidis ATCC 12228; type: functional; method in brief: as §1
Enterococcus faecalis = test: Antibacterial activity against Enterococcus faecalis ATCC 29212; type: functional; method in brief: as §1
[3] = tested on: Yersinia pseudotuberculosis; test: Antibacterial activity against Yersinia pseudotuberculosis ATCC 29833; type: functional; method in brief: as §2
[4] = target: T1, Demethylmenaquinone methyltransferase (Bacillus subtilis (strain 168)) (UniProt P31113); test: Inhibition of Bacillus subtilis MenH methyltransferase assessed as {3H-Me] to DNA at 100 uM relative control
T1 sequence (whole entry): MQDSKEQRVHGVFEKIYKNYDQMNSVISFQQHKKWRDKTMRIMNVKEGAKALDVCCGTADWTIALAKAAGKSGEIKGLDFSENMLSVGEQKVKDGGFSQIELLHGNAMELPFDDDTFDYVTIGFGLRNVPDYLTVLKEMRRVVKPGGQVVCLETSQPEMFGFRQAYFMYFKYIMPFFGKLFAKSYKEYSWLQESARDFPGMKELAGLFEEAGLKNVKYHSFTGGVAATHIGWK
Method in brief: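 Lysate of E. coli JM109 overexpressing B. subtilis MenH (IPTG 1 mM induction, sonicated) in 0.1 M Tris-HCl pH 8.0, 10 mM MgCl2, 10 mM DTT, 1 uM FPP, 1 uM 1,4-dihydroxy-2-naphthoic acid, 1 uM IPP, 20 uM AdoMet plus [3H]-AdoMet; inhibitor 100 uM final; 37 °C 1 h; acid-methanol quench, hexane/2-propanol extraction, scintillation counting; triplicate; % of no-inhibitor activity.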

Moraxella catarrhalis = test: Antibacterial activity against Moraxella catarrhalis; type: functional; method in brief: as §1
Enterococcus faecium = test: Antibacterial activity against Enterococcus faecium CT26; type: functional; method in brief: as §1
Staphylococcus aureus = test: Antibacterial activity against Staphylococcus aureus ATCC 29213; type: functional; method in brief: as §1
Escherichia coli = test: Inhibition of Escherichia coli DNA methyltransferase Dam assessed as transfer of [3H-Me] to DNA at 100 uM relative to control
Method in brief: (§3)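 Inhibitor at 100 uM; methyl transfer from [3H-Me]-AdoMet to DNA substrate measured, expressed as percent of activity without inhibitor.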

Caulobacter vibrioides [5] = test: Inhibition of Caulobacter crescentus DNA methyltransferase CcrM assessed as transfer of [3H-Me] to DNA at 100 uM relative to control; method in brief: as §3
Caulobacter vibrioides [6] = test: Antibacterial activity against Caulobacter crescentus after 18 hrs; type: functional
Francisella tularensis = test: Antibacterial activity against Francisella tularensis; type: functional; method in brief: as §2

C=CB(Oc1cccc2cccnc12)c1cccc(Cl)c1
MIC (Bacillus subtilis): 4 µg/mL (≈ 13.6 µM)
MIC (Bacillus anthracis): 8 µg/mL (≈ 27.3 µM)
MIC (Haemophilus influenzae): 4 µg/mL (≈ 13.6 µM)
MIC [1]: 0.62 µg/mL (≈ 2.11 µM)
MIC [2]: 1 µg/mL (≈ 3.41 µM)
MIC (Enterococcus faecalis): 64 µg/mL (≈ 218 µM)
MIC [3]: 16 µg/mL (≈ 54.5 µM)
inhibition [4]: 50%
MIC (Moraxella catarrhalis): 4 µg/mL (≈ 13.6 µM)
MIC (Enterococcus faecium): 4 µg/mL (≈ 13.6 µM)
MIC (Staphylococcus aureus): 2 µg/mL (≈ 6.81 µM)

Clc1ccc(C(Oc2cccc3cccnc23)c2ccc(Cl)cc2)cc1
MIC (Bacillus subtilis): > 64 µg/mL
Activity (Escherichia coli): inactive
MIC (Haemophilus influenzae): > 64 µg/mL
MIC [1]: > 5 µg/mL
Activity (Caulobacter vibrioides [5]): inactive
MIC [2]: > 64 µg/mL
MIC (Enterococcus faecalis): > 64 µg/mL
MIC [3]: > 64 µg/mL
MIC (Enterococcus faecium): > 64 µg/mL
MIC (Staphylococcus aureus): > 64 µg/mL

C=CB(Oc1cccc2cccnc12)c1ccc(Cl)cc1
MIC (Bacillus subtilis): 4 µg/mL (≈ 13.6 µM)
MIC (Haemophilus influenzae): 2 µg/mL (≈ 6.81 µM)
MIC [1]: 0.62 µg/mL (≈ 2.11 µM)
MIC [2]: 1 µg/mL (≈ 3.41 µM)
MIC (Enterococcus faecalis): > 64 µg/mL
MIC [3]: 32 µg/mL (≈ 109 µM)
MIC (Moraxella catarrhalis): 1 µg/mL (≈ 3.41 µM)
MIC (Enterococcus faecium): 4 µg/mL (≈ 13.6 µM)
MIC (Staphylococcus aureus): 2 µg/mL (≈ 6.81 µM)

Fc1ccc(B(Oc2cccc3cccnc23)c2ccc(F)cc2)cc1
MIC (Haemophilus influenzae): 4 µg/mL (≈ 11.6 µM)
MIC [1]: 0.62 µg/mL (≈ 1.8 µM)
MIC [2]: 2 µg/mL (≈ 5.79 µM)
MIC (Enterococcus faecalis): 32 µg/mL (≈ 92.7 µM)
MIC (Caulobacter vibrioides [6]): 12.5 µg/mL (≈ 36.2 µM)
MIC (Moraxella catarrhalis): 2 µg/mL (≈ 5.79 µM)
MIC (Enterococcus faecium): 32 µg/mL (≈ 92.7 µM)
MIC (Staphylococcus aureus): 4 µg/mL (≈ 11.6 µM)

C=CB(Oc1cccc2cccnc12)c1cccc(F)c1
MIC (Bacillus subtilis): 2 µg/mL (≈ 7.22 µM)
MIC (Bacillus anthracis): 8 µg/mL (≈ 28.9 µM)
MIC (Haemophilus influenzae): 2 µg/mL (≈ 7.22 µM)
MIC [1]: 0.31 µg/mL (≈ 1.12 µM)
MIC [2]: 1 µg/mL (≈ 3.61 µM)
MIC (Francisella tularensis): 16 µg/mL (≈ 57.7 µM)
MIC (Enterococcus faecalis): > 64 µg/mL
MIC [3]: 32 µg/mL (≈ 115 µM)
MIC (Moraxella catarrhalis): 1 µg/mL (≈ 3.61 µM)
MIC (Enterococcus faecium): 2 µg/mL (≈ 7.22 µM)
MIC (Staphylococcus aureus): 2 µg/mL (≈ 7.22 µM)

Clc1cccc(B(Oc2cccc3cccnc23)c2cccc(Cl)c2)c1
MIC (Bacillus subtilis): 2 µg/mL (≈ 5.29 µM)
MIC (Bacillus anthracis): 6.25 µg/mL (≈ 16.5 µM)
MIC (Haemophilus influenzae): 8 µg/mL (≈ 21.2 µM)
MIC [1]: 0.62 µg/mL (≈ 1.64 µM)
Activity (Caulobacter vibrioides [5]): Active
MIC [2]: 2 µg/mL (≈ 5.29 µM)
MIC (Francisella tularensis): 0.01 µg/mL (≈ 0.0265 µM)
MIC (Enterococcus faecalis): 32 µg/mL (≈ 84.6 µM)
MIC [3]: 32 µg/mL (≈ 84.6 µM)
MIC (Moraxella catarrhalis): 2 µg/mL (≈ 5.29 µM)
MIC (Enterococcus faecium): 4 µg/mL (≈ 10.6 µM)
MIC (Staphylococcus aureus): 1 µg/mL (≈ 2.65 µM)

Clc1ccc(B(Oc2cccc3cccnc23)c2ccc(Cl)cc2)cc1
MIC (Bacillus subtilis): 2 µg/mL (≈ 5.29 µM)
MIC (Bacillus anthracis): 6.25 µg/mL (≈ 16.5 µM)
MIC (Haemophilus influenzae): 8 µg/mL (≈ 21.2 µM)
MIC [1]: 0.31 µg/mL (≈ 0.82 µM)
Activity (Caulobacter vibrioides [5]): Active
MIC [2]: 2 µg/mL (≈ 5.29 µM)
MIC (Francisella tularensis): 0.03 µg/mL (≈ 0.0794 µM)
MIC (Enterococcus faecalis): 4 µg/mL (≈ 10.6 µM)
MIC [3]: 64 µg/mL (≈ 169 µM)
MIC (Caulobacter vibrioides [6]): 4 µg/mL (≈ 10.6 µM)
MIC (Moraxella catarrhalis): 2 µg/mL (≈ 5.29 µM)
MIC (Enterococcus faecium): 4 µg/mL (≈ 10.6 µM)
MIC (Staphylococcus aureus): 2 µg/mL (≈ 5.29 µM)

C=CB(Oc1cccc2cccnc12)c1ccccc1Cl
MIC (Bacillus subtilis): 4 µg/mL (≈ 13.6 µM)
MIC (Haemophilus influenzae): 2 µg/mL (≈ 6.81 µM)
MIC [1]: 0.31 µg/mL (≈ 1.06 µM)
MIC [2]: 1 µg/mL (≈ 3.41 µM)
MIC (Francisella tularensis): 16 µg/mL (≈ 54.5 µM)
MIC (Enterococcus faecalis): 64 µg/mL (≈ 218 µM)
MIC [3]: 32 µg/mL (≈ 109 µM)
MIC (Moraxella catarrhalis): 1 µg/mL (≈ 3.41 µM)
MIC (Enterococcus faecium): 2 µg/mL (≈ 6.81 µM)
MIC (Staphylococcus aureus): 2 µg/mL (≈ 6.81 µM)

Clc1ccc(B(Oc2ccc(Cl)c3cccnc23)c2ccc(Cl)cc2)cc1
MIC (Bacillus subtilis): 32 µg/mL (≈ 77.6 µM)
MIC (Bacillus anthracis): 5.3 µg/mL (≈ 12.8 µM)
MIC (Haemophilus influenzae): 0.25 µg/mL (≈ 0.606 µM)
MIC [1]: 0.62 µg/mL (≈ 1.5 µM)
Activity (Caulobacter vibrioides [5]): Active
MIC [2]: 0.25 µg/mL (≈ 0.606 µM)
MIC (Francisella tularensis): 0.01 µg/mL (≈ 0.0242 µM)
MIC (Enterococcus faecalis): 32 µg/mL (≈ 77.6 µM)
MIC [3]: 8 µg/mL (≈ 19.4 µM)
MIC (Caulobacter vibrioides [6]): 2.6 µg/mL (≈ 6.3 µM)
MIC (Moraxella catarrhalis): ≤ 0.125 µg/mL
MIC (Enterococcus faecium): 2 µg/mL (≈ 4.85 µM)
MIC (Staphylococcus aureus): 0.5 µg/mL (≈ 1.21 µM)

C=CB(Oc1cccc2cccnc12)c1cccc(C#N)c1
MIC (Bacillus subtilis): 4 µg/mL (≈ 14.1 µM)
MIC (Bacillus anthracis): 8 µg/mL (≈ 28.2 µM)
MIC (Haemophilus influenzae): 2 µg/mL (≈ 7.04 µM)
MIC [1]: 0.62 µg/mL (≈ 2.18 µM)
MIC [2]: 1 µg/mL (≈ 3.52 µM)
MIC (Francisella tularensis): 8 µg/mL (≈ 28.2 µM)
MIC (Enterococcus faecalis): 8 µg/mL (≈ 28.2 µM)
MIC [3]: 32 µg/mL (≈ 113 µM)
MIC (Moraxella catarrhalis): 2 µg/mL (≈ 7.04 µM)
MIC (Enterococcus faecium): 2 µg/mL (≈ 7.04 µM)
MIC (Staphylococcus aureus): 1 µg/mL (≈ 3.52 µM)

Cc1ccc2cccc(OB(c3ccc(Cl)cc3)c3ccc(Cl)cc3)c2n1
Activity (Caulobacter vibrioides [5]): Active
MIC [2]: 8 µg/mL (≈ 20.4 µM)
MIC (Francisella tularensis): 6 µg/mL (≈ 15.3 µM)
MIC (Enterococcus faecalis): 32 µg/mL (≈ 81.6 µM)
MIC (Caulobacter vibrioides [6]): 2 µg/mL (≈ 5.1 µM)
MIC (Enterococcus faecium): 16 µg/mL (≈ 40.8 µM)
MIC (Staphylococcus aureus): 16 µg/mL (≈ 40.8 µM)

C=CB(Oc1cccc2cccnc12)c1ccc(F)c(Cl)c1
MIC (Bacillus subtilis): 4 µg/mL (≈ 12.8 µM)
MIC (Haemophilus influenzae): 4 µg/mL (≈ 12.8 µM)
MIC [1]: 0.62 µg/mL (≈ 1.99 µM)
MIC [2]: 1 µg/mL (≈ 3.21 µM)
MIC (Enterococcus faecalis): 32 µg/mL (≈ 103 µM)
MIC [3]: 32 µg/mL (≈ 103 µM)
MIC (Moraxella catarrhalis): 2 µg/mL (≈ 6.42 µM)
MIC (Enterococcus faecium): 2 µg/mL (≈ 6.42 µM)
MIC (Staphylococcus aureus): 2 µg/mL (≈ 6.42 µM)

C=CB(Oc1cccc2cccnc12)c1ccccc1
MIC (Haemophilus influenzae): 16 µg/mL (≈ 61.7 µM)
MIC [2]: 1 µg/mL (≈ 3.86 µM)
MIC (Enterococcus faecalis): > 64 µg/mL
MIC [3]: 32 µg/mL (≈ 123 µM)
MIC (Moraxella catarrhalis): 2 µg/mL (≈ 7.72 µM)
MIC (Enterococcus faecium): 4 µg/mL (≈ 15.4 µM)
MIC (Staphylococcus aureus): 2 µg/mL (≈ 7.72 µM)
